Measured values reported in ChEMBL document CHEMBL3872250, “Structure-activity and in vivo evaluation of a novel lipoprotein lipase (LPL) activator” (Bioorg Med Chem Lett, 2017).
Each block holds one molecule with its values, some of them ahead of it. The source made the active and inactive calls. The rule behind the calls is not given here.

Experiments:
[1] = molecular target: T1, Lipoprotein lipase (Bos taurus) (UniProt P11151); test: Inhibition of bovine recombinant lipoprotein lipase at 100 uM using p-Nitrophenyl butyrate as substrate by HTS assay
T1 sequence (whole entry): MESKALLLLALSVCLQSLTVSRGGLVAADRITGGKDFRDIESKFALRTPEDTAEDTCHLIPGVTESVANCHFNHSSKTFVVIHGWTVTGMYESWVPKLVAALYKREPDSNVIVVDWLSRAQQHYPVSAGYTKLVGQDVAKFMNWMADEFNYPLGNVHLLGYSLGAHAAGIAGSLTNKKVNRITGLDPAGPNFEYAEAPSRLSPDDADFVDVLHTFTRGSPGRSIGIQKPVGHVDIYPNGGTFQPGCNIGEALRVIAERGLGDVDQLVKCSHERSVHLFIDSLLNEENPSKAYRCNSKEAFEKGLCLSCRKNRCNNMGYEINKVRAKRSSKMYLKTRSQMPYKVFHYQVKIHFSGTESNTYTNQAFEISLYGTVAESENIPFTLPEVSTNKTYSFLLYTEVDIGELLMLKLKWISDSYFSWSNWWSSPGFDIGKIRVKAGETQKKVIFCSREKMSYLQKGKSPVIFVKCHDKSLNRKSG
How it was run: (§1)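 Recombinant LPL screened at 100 µM in a 384-well format with p-nitrophenyl butyrate as substrate. […] release was read as absorbance at 405 nm, and activity was expressed as fold change in absorbance.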

Rattus norvegicus = test: In vivo activation of lipoprotein lipase in STZ-induced diabetes rat model relative to control; assay type: functional
[2] = molecular target: T1, Lipoprotein lipase (Bos taurus); test: Activation of bovine recombinant lipoprotein lipase at 100 uM using p-Nitrophenyl butyrate as substrate by HTS assay; how it was run: as §1
Mus musculus [3] = test: In vivo activation of lipoprotein lipase in high fat diet fed C57BL/6 mouse assessed as reduction in total body fat content at 1 to 10 mg/kg, ip administered daily on last week of 4 months study until end; assay type: functional, organism-based
How it was run: (§2)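 Mice fed a high-fat diet (60% kcal from fat) for four months, with daily i.p. dosing at 10 mg/kg during the final week. A dose-response at 1, 5 and 10 mg/kg was used to select the dose. Body weight, total body fat and lean mass were measured by EchoMRI before sacrifice. Mean ± S.D., n = 4.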

Mus musculus [4] = test: In vivo activation of lipoprotein lipase in high fat diet fed C57BL/6 mouse at 10 mg/kg, ip administered daily on last week of 4 months study until end by fluorescence assay; assay type: functional, organism-based
Mus musculus [5] = test: Reduction in serum cholesterol level in high fat diet fed C57BL/6 mouse at 10 mg/kg, ip administered daily on last week of 4 months study until end; assay type: functional, organism-based
How it was run: (§3)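 Serum triglycerides and cholesterol measured with commercial kits after sacrifice. Mice had four months of high-fat diet, with 10 mg/kg i.p. given in the last week. Mean ± SE, n = 3.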

Mus musculus [6] = test: In vivo activation of lipoprotein lipase in high fat diet fed C57BL/6 mouse assessed as reduction in body weight at 1 to 10 mg/kg, ip administered daily on last week of 4 months study until end; assay type: functional, organism-based; how it was run: as §2
Mus musculus [7] = test: Reduction in lipid accumulation in high fat diet fed C57BL/6 mouse liver at 10 mg/kg, ip administered daily on last week of 4 months study until end by hematoxylin and eosin staining based assay; assay type: functional, organism-based
How it was run: (§4)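 After four months of high-fat diet with 10 mg/kg i.p. dosing over the final week, livers were examined by gross morphology and size. Sections were stained with hematoxylin and eosin and viewed at 20X to assess lipid accumulation.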

Mus musculus [8] = test: Reduction in serum triglycerides level in high fat diet fed C57BL/6 mouse at 10 mg/kg, ip administered daily on last week of 4 months study until end; assay type: functional, organism-based; how it was run: as §3
Mus musculus [9] = test: Hepatoprotective activity against high fat diet fed C57BL/6 mouse liver assessed as increase in SIRT1 level at 10 mg/kg, ip administered daily on last week of 4 months study until end; assay type: functional, organism-based
How it was run: (§5)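 Mice on a high-fat diet for four months were dosed at 10 mg/kg for seven days. Hepatic protein levels of SIRT1 or LC3 were then measured. n = 5 mice; significance at P<0.05.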

Mus musculus [10] = test: Hepatoprotective activity against high fat diet fed C57BL/6 mouse liver assessed as increase in LC3 level at 10 mg/kg, ip administered daily on last week of 4 months study until end; assay type: functional, organism-based; how it was run: as §5
[11] = molecular target: T1, Lipoprotein lipase (Bos taurus); test: Activation of bovine recombinant lipoprotein lipase at 100 uM using p-Nitrophenyl butyrate as substrate by HTS assay relative to NO-1886; how it was run: as §1
Mus musculus [12] = test: Toxicity in high fat diet fed C57BL/6 mouse liver assessed as morphological changes at 10 mg/kg, ip administered daily on last week of 4 months study until end by hematoxylin and eosin staining based assay; assay type: organism-based; settings: in vivo, 2922 h; how it was run: as §4
[13] = substrate: CC1(C)CC1(C(=O)NCCCn1ccnc1)c1ccc(F)cc1; test: Binding affinity to bovine recombinant lipoprotein lipase assessed as Km for substrate using p-Nitrophenyl butyrate as substrate by Lineweaver-Burk plot analysis (reference value: 8.15 mM); settings: Bos taurus

inhibition [1]: Active
Molecule: O=C(Cc1ccc(O)cc1)NCCCn1ccnc1

Activity [2]: Active
Molecule: O=C(Cc1ccc(F)cc1)NCCCn1ccnc1

Activity [2]: Active
Molecule: O=C(Cc1ccc(Cl)cc1)NCCCn1ccnc1

inhibition [1]: Active
Molecule: O=C(Cc1ccc(S)cc1)NCCCn1ccnc1

The remaining lines, values behind:

Molecule: CCOP(=O)(Cc1ccc(C(=O)Nc2ccc(Br)cc2C#N)cc1)OCC [IBROLIPIM]
Activity (Rattus norvegicus): 59%

Molecule: CC1(C)CC1(C(=O)NCCCn1ccnc1)c1ccc(F)cc1 (configuration not stated)
Activity (Mus musculus [3]): Active
Activity [2]: Active
Activity (Mus musculus [4]): Active
Activity (Mus musculus [5]): Active
Activity (Mus musculus [6]): Active
Activity (Mus musculus [7]): Active
Activity (Mus musculus [8]): Active
Activity (Mus musculus [9]): Active
Activity (Mus musculus [10]): Active
fold change (FC) [11]: 2
Activity (Mus musculus [12]): Non-Toxic

Molecule: CC1(C)CC1(C(=O)NCCCCN1CCOCC1)c1ccc(F)cc1 (configuration not stated)
Activity [2]: Active

Molecule: Cc1cccnc1CN1CCN(C(=O)C2(c3ccc(F)cc3)CC2(C)C)CC1 (configuration not stated)
inhibition [1]: Active

Molecule: O=C(Cc1ccccc1)NCCCn1ccnc1
Activity [2]: Active

Molecule: CC1(C)CC1(C(=O)NCCNc1cccnc1)c1ccc(F)cc1 (configuration not stated)
inhibition [1]: Active

Molecule: CC1(C)CC1(C(=O)NCCCc1csc(N)n1)c1ccc(F)cc1 (configuration not stated)
inhibition [1]: Active

B1: Lipoprotein lipase (Bos taurus), P11151 (protein)
chain: MESKALLLLALSVCLQSLTVSRGGLVAADRITGGKDFRDIESKFALRTPEDTAEDTCHLIPGVTESVANCHFNHSSKTFVVIHGWTVTGMYESWVPKLVAALYKREPDSNVIVVDWLSRAQQHYPVSAGYTKLVGQDVAKFMNWMADEFNYPLGNVHLLGYSLGAHAAGIAGSLTNKKVNRITGLDPAGPNFEYAEAPSRLSPDDADFVDVLHTFTRGSPGRSIGIQKPVGHVDIYPNGGTFQPGCNIGEALRVIAERGLGDVDQLVKCSHERSVHLFIDSLLNEENPSKAYRCNSKEAFEKGLCLSCRKNRCNNMGYEINKVRAKRSSKMYLKTRSQMPYKVFHYQVKIHFSGTESNTYTNQAFEISLYGTVAESENIPFTLPEVSTNKTYSFLLYTEVDIGELLMLKLKWISDSYFSWSNWWSSPGFDIGKIRVKAGETQKKVIFCSREKMSYLQKGKSPVIFVKCHDKSLNRKSG
Km [13]: 648 µM
